Reference: paper PMC9414273 (Clinical Cancer Research, 2021)
Read-outs that look alike come from different tables or passages of the source.

Assays:
[1] = system: patients with advanced cancer; assay: Safety and tolerability: treatment-emergent adverse events; type: in vivo, human
In short: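 Patients aged 18 or over with ECOG 0–1 got oral test compound twice daily, 2w/2w or 3w/1w per 28-day cycle, in a 3+3 escalation. Each dose level had at least 3 DLT-evaluable patients. AEs graded by CTCAE v4.03, and investigators judged relation to treatment. AE frequency and percentage given per arm for all patients dosed.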

[2] = Plasma pharmacokinetics of LY3200882; type: in vivo, human
In short: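 Oral test compound twice daily on 2w/2w or 3w/1w schedules, 5–50 mg. Plasma measured by validated LC-MS/MS. Cmax, tmax, AUC, CL/F and V/F estimated noncompartmentally. Dose proportionality tested by a power model on log-transformed Cmax and AUC with dose as fixed effect. Steady state and accumulation inferred from t1/2.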

[3] = system: patients with advanced or metastatic cancers; assay: Antitumor activity; type: in vivo, human; settings: for median PFS: advanced cancers
[4] = system: patients with grade 4 glioma; assay: Antitumor activity; type: in vivo, human
In short: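 Patients with grade 4 glioma (IDH1/2-mutant or IDH wild-type) got oral test compound twice daily in 28-day cycles: dose escalation on 2w/2w or 3w/1w, expansion at 50 mg 2w/2w. RANO response by CT or MRI at baseline and days 22–28 of every other cycle until confirmed progression or withdrawal. CR/PR confirmed and reported as frequency. PFS and OS by Kaplan–Meier.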

[5] = cited from earlier work; for NOAEL daily AUC threshold for cardiotoxicity: established preclinically in rats and dogs
T-cell proliferation = settings: preclinical; cited from earlier work
[6] = system: 4T1-luciferase–positive preclinical tumor models of triple-negative breast cancer; settings: in vitro and in vivo; cited from earlier work
[7] = system: patients with pancreatic cancer; settings: patients with treatment-naïve advanced pancreatic cancer; cited from earlier work
[8] = Any grade, Japanese cohort (N = 9)
[9] = Any grade, grade 4 glioma expansion, RP2D 2w/2w (N = 40)
[10] = Any grade, schedule A 2w/2w escalation (N = 30)
[11] = Any grade, schedule B 3w/1w escalation (N = 32)
[12] = Grade ≥3, Japanese cohort (N = 9)
[13] = Grade ≥3, grade 4 glioma expansion, RP2D 2w/2w (N = 40)
[14] = Grade ≥3, schedule A 2w/2w escalation (N = 30)
[15] = Grade ≥3, schedule B 3w/1w escalation (N = 32)
[16] = of a total of 139 patients, LY3200882-based therapies
[17] = schedule A 2w/2w escalation (N = 30)
[18] = schedule B 3w/1w escalation (N = 32)
[19] = grade 4 glioma expansion, RP2D 2w/2w (N = 40)
[20] = single patient, IDH WT grade 4 glioma, monotherapy 50 mg twice a day 2w/2w

Compound: CC(C)(O)c1cc(Nc2cc(Oc3cn(C4CC4)nc3C3CCOCC3)ccn2)ccn1 [LY3200882]
- Dose-limiting toxicities ([1]; 2w/2w and 3w/1w schedules): not observed
- Recommended phase II dose (RP2D) ([1]; 2w/2w schedule): 50 mg twice a day
- Recommended phase II dose (RP2D) ([1]; 3w/1w schedule): 35 mg twice a day
- ALT increased (study treatment-related AE) [1, 8]: 1 (11) n (%)
- Anemia (study treatment-related AE) [1, 8]: 1 (11) n (%)
- Fatigue (study treatment-related AE) [1, 8]: 0 (0) n (%)
- Nausea (study treatment-related AE) [1, 8]: 1 (11) n (%)
- Subjects with ≥1 TEAE related to study treatment [1, 8]: 3 (33) n (%)
- ALT increased (study treatment-related AE) [1, 9]: 0 (0) n (%)
- Anemia (study treatment-related AE) [1, 9]: 0 (0) n (%)
- Fatigue (study treatment-related AE) [1, 9]: 4 (10) n (%)
- Nausea (study treatment-related AE) [1, 9]: 0 (0) n (%)
- Subjects with ≥1 TEAE related to study treatment [1, 9]: 10 (25) n (%)
- ALT increased (study treatment-related AE) [1, 10]: 0 (0) n (%)
- Anemia (study treatment-related AE) [1, 10]: 1 (3) n (%)
- Fatigue (study treatment-related AE) [1, 10]: 0 (0) n (%)
- Nausea (study treatment-related AE) [1, 10]: 1 (3) n (%)
- Subjects with ≥1 TEAE related to study treatment [1, 10]: 10 (33) n (%)
- ALT increased (study treatment-related AE) [1, 11]: 2 (6) n (%)
- Anemia (study treatment-related AE) [1, 11]: 1 (3) n (%)
- Fatigue (study treatment-related AE) [1, 11]: 1 (3) n (%)
- Nausea (study treatment-related AE) [1, 11]: 1 (3) n (%)
- Subjects with ≥1 TEAE related to study treatment [1, 11]: 10 (31) n (%)
- ALT increased (study treatment-related AE) [1, 12]: 0 (0) n (%)
- Anemia (study treatment-related AE) [1, 12]: 0 (0) n (%)
- Fatigue (study treatment-related AE) [1, 12]: 0 (0) n (%)
- Nausea (study treatment-related AE) [1, 12]: 0 (0) n (%)
- Subjects with ≥1 TEAE related to study treatment [1, 12]: 0 (0) n (%)
- ALT increased (study treatment-related AE) [1, 13]: 0 (0) n (%)
- Anemia (study treatment-related AE) [1, 13]: 0 (0) n (%)
- Fatigue (study treatment-related AE) [1, 13]: 0 (0) n (%)
- Nausea (study treatment-related AE) [1, 13]: 0 (0) n (%)
- Subjects with ≥1 TEAE related to study treatment [1, 13]: 0 (0) n (%)
- ALT increased (study treatment-related AE) [1, 14]: 0 (0) n (%)
- Anemia (study treatment-related AE) [1, 14]: 0 (0) n (%)
- Fatigue (study treatment-related AE) [1, 14]: 0 (0) n (%)
- Nausea (study treatment-related AE) [1, 14]: 0 (0) n (%)
- Subjects with ≥1 TEAE related to study treatment [1, 14]: 0 (0) n (%)
- ALT increased (study treatment-related AE) [1, 15]: 0 (0) n (%)
- Anemia (study treatment-related AE) [1, 15]: 0 (0) n (%)
- Fatigue (study treatment-related AE) [1, 15]: 0 (0) n (%)
- Nausea (study treatment-related AE) [1, 15]: 0 (0) n (%)
- Subjects with ≥1 TEAE related to study treatment [1, 15]: 0 (0) n (%)
- Cardiovascular AEs ([1]; LY3200882 as monotherapy): no cardiovascular AEs were observed
- Deaths related to study treatment ([1]; overall): none
- Patients with SAEs related to study drug ([1]; overall, 3 patients, only in combination expansion arms): 2.2%
- Patients with at least 1 serious AE (SAE) ([1]; overall, 24 patients): 17.3%
- Deaths reported in the study ([1]; overall, 63 deaths): 45.3%
- Patients with TEAEs that were study-treatment (LY3200882) related ([1]; overall, all arms, 55 patients): 39.6%
- Patients who experienced ≥1 TEAE ([1]; overall, all arms, 130 of 139 treated patients): 93.5%
- PK profile linearity ([2]; 5- to 50-mg dose range): linear with dose and time
- Doses after which steady state would be achieved ([2]; based on the short t1/2): 2 doses
- Time at which peak concentration was reached after administration ([2]; oral, patients): 2 h
- mean CL/F ([2]; oral, patients): 57.3 L/h
- mean V/F ([2]; oral, patients): 559 L
- Accumulation ratio ([2]; steady state, twice a day, based on the short t1/2): 1.4 fold
- Effect on its own metabolism ([2]; suggested by PK constant over time): neither an inhibitor nor an inducer of its own metabolism
- median OS ([3]; 35 mg twice a day 3w/1w (8 patients), 95% CI 2.6–NE): 4.0 months
- median OS ([3]; 50 mg twice a day 2w/2w (17 patients), 95% CI 1.2–11.4): 6.1 months
- Best overall response: CR ([3]; Japanese cohort (N = 9)): 0 (0) n (%)
- Best overall response: Nonevaluable ([3]; Japanese cohort (N = 9)): 1 (11) n (%)
- Best overall response: PR ([3]; Japanese cohort (N = 9)): 0 (0) n (%)
- Best overall response: Progressive disease ([3]; Japanese cohort (N = 9)): 8 (89) n (%)
- Best overall response: SD ([3]; Japanese cohort (N = 9)): 0 (0) n (%)
- DCR (CR/PR/SD) ([3]; Japanese cohort (N = 9)): 0 (0) n (%)
- ORR (CR/PR) ([3]; Japanese cohort (N = 9)): 0 (0) n (%)
- median PFS ([3]; 35 mg twice a day 3w/1w (n = 8), 95% CI 0.8–2.6): 1.7 months
- median PFS ([3]; 50 mg twice a day 2w/2w (n = 17), 95% CI 0.9–2.0): 1.8 months
- Patients who achieved radiologic CR/PR [3, 16]: 11 patients
- Patients who had SD [3, 16]: 28 patients
- DCR ([3]; overall study population): 28.1%
- Best overall response: CR [3, 17]: 0 (0) n (%)
- Best overall response: Nonevaluable [3, 17]: 8 (27) n (%)
- Best overall response: PR [3, 17]: 1 (3) n (%)
- Best overall response: Progressive disease [3, 17]: 15 (50) n (%)
- Best overall response: SD [3, 17]: 6 (20) n (%)
- DCR (CR/PR/SD) [3, 17]: 7 (23) n (%)
- ORR (CR/PR) [3, 17]: 1 (3) n (%)
- Best overall response: CR [3, 18]: 0 (0) n (%)
- Best overall response: Nonevaluable [3, 18]: 4 (13) n (%)
- Best overall response: PR [3, 18]: 1 (3) n (%)
- Best overall response: Progressive disease [3, 18]: 20 (63) n (%)
- Best overall response: SD [3, 18]: 7 (22) n (%)
- DCR (CR/PR/SD) [3, 18]: 8 (25) n (%)
- ORR (CR/PR) [3, 18]: 1 (3) n (%)
- Duration of response (RANO PR) ([4]; dose escalation, 1 patient IDH 1–mutant grade 4 glioma, 3w/1w schedule): 3.9 months
- Duration of response (RANO PR) ([4]; dose escalation, 1 patient IDH WT grade 4 glioma, 2w/2w schedule): 19 months
- Duration of response (RANO PR) ([4]; dose-expansion arm, 1 patient IDH WT grade 4 glioma, 50 mg twice a day 2w/2w): 5.6 months
- median OS ([4]; dose-expansion arm, 15 patients with recurrent IDH mutant grade 4 glioma, 95% CI 7.3–NE): 10.6 months
- median OS ([4]; dose-expansion arm, 25 patients with IDH WT grade 4 glioma, 95% CI 4.6–9.7): 8.2 months
- median PFS ([4]; dose-expansion arm, IDH mutant, 95% CI 1.3–1.8): 1.7 months
- Best overall response: CR [4, 19]: 0 (0) n (%)
- Best overall response: Nonevaluable [4, 19]: 7 (18) n (%)
- Best overall response: PR [4, 19]: 1 (3) n (%)
- Best overall response: Progressive disease [4, 19]: 26 (65) n (%)
- Best overall response: SD [4, 19]: 6 (15) n (%)
- DCR (CR/PR/SD) [4, 19]: 7 (18) n (%)
- ORR (CR/PR) [4, 19]: 1 (3) n (%)
- Time remained on trial [4, 20]: 30.4 months
- Tumor reduction by RANO assessment [4, 20]: 94%
- NOAEL daily AUC threshold for cardiotoxicity ([5]; 2w/2w schedule): 3.4 mg X h/L
- NOAEL daily AUC threshold for cardiotoxicity ([5]; 3w/1w schedule): 1.56 mg X h/L
- NOAEL for cardiotoxicity (AUC) ([5]; nonclinical toxicology studies): 3.4 mg X hours/L
- Immunomodulatory effects (T-cell proliferation): induction of T-cell proliferation
- Effect on tumors in 4T1 models [6]: durable tumor regression

Compound: FOLFIRINOX
- ORR [7]: 31.6%
